In ChEMBL document CHEMBL1153739, “Chemical constituents of the bark of Machilus wangchiana and their biological activities” (J Nat Prod, 2009):

Columns and labels:
[1] = Antiinflammatory activity in rat PMNC assessed as inhibition of platelet activating factor-induced beta-glucuronidase release at 10 uM treated 15 mins before PAF by spectrophotometry; type: functional
[2] = Hepatoprotective activity in rat WB-F344 cells assessed as inhibition of D-galactosamine-induced cytotoxicity at 100 uM treated 1 hr before D-galactosamine challenge after 24 hrs by MTT assay; type: functional
Method in brief: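 Cells plated at 1 × 10⁴ per well in DMEM with 10% fetal calf serum, penicillin and streptomycin, precultured 24 h at 37 °C, 5% CO₂. Sample added in fresh medium 1 h before 50 mM DL-galactosamine for 24 h. Sample toxicity run in parallel without galactosamine. MTT 0.5 mg/mL for 4 h, formazan dissolved in DMSO, OD 490 nm, % inhibition calculated.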

BGC-823 = test: Cytotoxicity against human BGC823 cells; type: functional, cell-based
A2780 = test: Cytotoxicity against human A2780 cells; type: functional, cell-based

| Compound | inhibition at 10 µM [1] | inhibition at 100 µM [2] | IC50 (BGC-823) | IC50 (A2780) |
| --- | --- | --- | --- | --- |
| C#CCCCCCCCC/C=C/C1=C[C@H](C)OC1=O [HAMABIWALACTONE A] | 60% | – | – | – |
| COc1cc(C[C@@H](C)[C@@H](C)Cc2ccc(O)c(OC)c2)ccc1O [MESODIHYDROGUAIARETIC ACID] | 54% | – | – | – |
| COC(=O)c1cc(OC)c2c(c1-c1c(CO)cc(OC)c3c1OCO3)OCO2 [BICYCLOL] | – | 41% | – | – |
| COc1cc([C@@H](O)[C@@H](C)C(C)=O)ccc1O | – | 43% | – | – |
| CCO[C@H](c1ccc(O)c(OC)c1)[C@@H](C)C(C)=O | 42% | 54% | – | – |
| CC[C@@]1(O)C(=O)OCc2c1cc1n(c2=O)Cc2cc3ccccc3nc2-1 [CAMPTOTHECIN] | – | – | 210 nM | – |
| COc1cc([C@@H]2c3c(cc(OC)c(O)c3OC)C[C@@H](C)[C@H]2C)ccc1O | 47% | – | – | – |
| COc1cc([C@@H](OC)[C@@H](C)C(C)=O)ccc1O | 67% | 47% | – | – |
| COc1cc([C@H]2OC(=O)[C@](C)(O)[C@@H]2C)ccc1O | 76% | 39% | – | – |
| O=C(O)C[C@]12OC(=O)C[C@H]1O[C@@H]1Cc3c(O)cc(O)cc3O[C@@H]12 | 46% | 40% | – | – |
| C=C1OC(=O)/C(=C/CCCCCCCCCCCCCCCCC)[C@H]1O | – | – | 130 nM | 2660 nM |
| COc1cc([C@H]2c3cc(O)c(OC)cc3C[C@@H](C)[C@@H]2C)ccc1O | 48% | – | – | – |
